Data taken from ChEMBL document CHEMBL5537199, “Discovery and SAR Study of Boronic Acid-Based Selective PDE3B Inhibitors from a Novel DNA-Encoded Library” (J Med Chem, 2024).
Activity calls are given as the source filed them. The calls are words filed in the database; no cut-off is given here.

Legend:
[1] = target: T1, cGMP-inhibited 3',5'-cyclic phosphodiesterase 3B (Homo sapiens, UniProt Q13370); test: Inhibition of full-length PDE3B (M1 to E1112 residues) (unknown origin) using FAM-cAMP as substrate incubated for 120 mins by TR-FRET IMAP assay
Outline: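 Buffer 50 mM Tris-HCl pH 7.5, 8.3 mM MgCl2, 1.7 mM EGTA, 0.05% BSA. Compounds run as a concentration curve with a top final concentration of 100 μM. DMSO and 10 μM trequinsin served as controls. Terbium TR-FRET ratio read at 520:490 nm.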
Target sequence in this assay (Q13370 whole entry, the tested form may be a part): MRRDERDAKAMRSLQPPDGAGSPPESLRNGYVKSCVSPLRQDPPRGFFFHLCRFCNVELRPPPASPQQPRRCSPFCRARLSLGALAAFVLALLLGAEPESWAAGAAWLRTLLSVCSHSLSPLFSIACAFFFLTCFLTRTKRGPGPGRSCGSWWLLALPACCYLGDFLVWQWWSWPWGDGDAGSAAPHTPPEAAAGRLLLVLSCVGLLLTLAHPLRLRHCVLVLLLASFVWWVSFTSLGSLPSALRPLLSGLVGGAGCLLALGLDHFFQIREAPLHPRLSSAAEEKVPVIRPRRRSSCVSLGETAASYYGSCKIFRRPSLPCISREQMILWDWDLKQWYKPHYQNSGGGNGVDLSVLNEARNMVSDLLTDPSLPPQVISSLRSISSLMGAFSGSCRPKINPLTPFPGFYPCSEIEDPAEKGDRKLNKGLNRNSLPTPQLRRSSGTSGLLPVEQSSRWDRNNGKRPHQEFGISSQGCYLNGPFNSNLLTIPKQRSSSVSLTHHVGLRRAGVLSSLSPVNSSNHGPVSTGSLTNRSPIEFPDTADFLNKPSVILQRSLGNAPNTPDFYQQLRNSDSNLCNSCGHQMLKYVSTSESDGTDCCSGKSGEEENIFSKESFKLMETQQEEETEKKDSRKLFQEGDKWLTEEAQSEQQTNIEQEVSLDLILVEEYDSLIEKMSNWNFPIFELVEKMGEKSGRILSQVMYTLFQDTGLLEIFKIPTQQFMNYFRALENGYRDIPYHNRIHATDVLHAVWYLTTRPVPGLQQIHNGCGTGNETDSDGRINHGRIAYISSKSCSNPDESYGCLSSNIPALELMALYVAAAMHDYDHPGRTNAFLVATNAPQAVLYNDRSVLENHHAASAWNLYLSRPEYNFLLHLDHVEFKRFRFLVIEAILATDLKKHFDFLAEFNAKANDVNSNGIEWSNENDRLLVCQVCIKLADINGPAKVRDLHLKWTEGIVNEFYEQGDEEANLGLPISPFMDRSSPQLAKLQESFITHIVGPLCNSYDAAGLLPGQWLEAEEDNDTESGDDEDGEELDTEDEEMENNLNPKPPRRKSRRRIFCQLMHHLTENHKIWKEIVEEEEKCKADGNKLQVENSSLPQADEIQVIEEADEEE

[2] = Selectivity ratio of inhibition for PDE3A (M1 to Q1141 residues) (unknown origin) by IMAP assay to inhibition for PDE3B (M1 to E1112 residues) (unknown origin) by IMAP assay
[3] = target: cGMP-inhibited 3',5'-cyclic phosphodiesterase 3A (Homo sapiens, UniProt Q14432); test: Inhibition of PDE3A (M1 to Q1141 residues) (unknown origin) using FAM-cAMP as substrate incubated for 45 mins by TR-FRET IMAP assay
Outline: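 Full-length PDE3A at 1.6 nM with 50 nM FAM-cAMP, 45 min reaction. Buffer 50 mM Tris-HCl pH 7.5, 8.3 mM MgCl2, 1.7 mM EGTA, 0.05% BSA. Compounds run as a concentration curve with a top final concentration of 100 μM. DMSO and 10 μM trequinsin served as controls. TR-FRET read at Ex 337 nm, Em 520/490 nm.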

[4] = target: T1, cGMP-inhibited 3',5'-cyclic phosphodiesterase 3B; test: Inhibition of PDE3B (unknown origin) expression in adipocytes assessed as reduction in lipid hydrolysis at 10 uM; type: cell-based
Target sequence in this assay (Q13370 whole entry, looked up, the tested form may be a part): as the sequence (Q13370 whole entry, the tested form may be a part) above

[5] = Selectivity ratio of inhibition for PDE3A (M1 to Q1141 residues) (unknown origin) by RF-MS assay to inhibition for PDE3B (M1 to E1112 residues) (unknown origin) by RF-MS assay

cGMP-inhibited 3',5'-cyclic phosphodiesterase 3A, sequence (Q14432 whole entry, the tested form may be a part): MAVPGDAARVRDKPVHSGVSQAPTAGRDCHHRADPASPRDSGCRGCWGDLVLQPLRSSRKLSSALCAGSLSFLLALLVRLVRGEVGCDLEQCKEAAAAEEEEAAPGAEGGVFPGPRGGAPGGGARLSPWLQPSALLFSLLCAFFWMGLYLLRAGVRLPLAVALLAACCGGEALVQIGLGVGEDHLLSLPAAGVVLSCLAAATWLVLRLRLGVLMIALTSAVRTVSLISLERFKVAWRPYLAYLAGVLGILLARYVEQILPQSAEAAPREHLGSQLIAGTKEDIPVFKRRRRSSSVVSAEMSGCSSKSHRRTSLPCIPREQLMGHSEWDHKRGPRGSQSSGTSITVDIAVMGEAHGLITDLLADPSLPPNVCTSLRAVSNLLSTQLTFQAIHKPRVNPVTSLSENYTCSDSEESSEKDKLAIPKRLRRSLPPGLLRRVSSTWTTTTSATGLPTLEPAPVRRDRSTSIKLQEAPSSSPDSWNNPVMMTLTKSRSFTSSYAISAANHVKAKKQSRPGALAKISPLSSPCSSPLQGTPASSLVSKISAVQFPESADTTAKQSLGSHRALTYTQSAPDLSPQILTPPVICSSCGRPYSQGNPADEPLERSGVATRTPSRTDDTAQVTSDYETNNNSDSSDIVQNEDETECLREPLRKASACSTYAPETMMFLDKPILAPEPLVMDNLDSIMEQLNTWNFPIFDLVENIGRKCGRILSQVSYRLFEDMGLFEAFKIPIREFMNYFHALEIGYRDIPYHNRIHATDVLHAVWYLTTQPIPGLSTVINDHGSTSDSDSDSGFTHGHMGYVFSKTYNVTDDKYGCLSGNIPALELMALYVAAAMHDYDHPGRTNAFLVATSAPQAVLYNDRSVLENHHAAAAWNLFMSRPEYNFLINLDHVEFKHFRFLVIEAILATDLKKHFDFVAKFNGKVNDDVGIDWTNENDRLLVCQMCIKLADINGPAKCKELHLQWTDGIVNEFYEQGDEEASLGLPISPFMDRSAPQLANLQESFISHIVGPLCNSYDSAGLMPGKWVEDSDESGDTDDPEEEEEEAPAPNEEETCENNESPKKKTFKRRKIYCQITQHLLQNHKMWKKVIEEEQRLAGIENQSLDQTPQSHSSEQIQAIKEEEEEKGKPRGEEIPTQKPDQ

| IC50 [1] | Selectivity ratio [2] | IC50 [3] | inhibition [4] | Selectivity ratio [5] | SMILES |
| --- | --- | --- | --- | --- | --- |
| 316 nM | > 300 | > 100000 nM | Active | 46 | COCC(C)NC(=O)c1cc(NC(=O)c2cc(OC)c3ccc(OC)cc3n2)cc(B(O)O)c1 (stereo not given) |
|  |  |  | Active |  | CC1CC(=O)NN=C1c1ccc(NC2=C(Cc3cccc(-c4ccccc4)c3)C(=O)CCC2)cc1 (stereo not given) |
| 7.94 nM | 0.7 | 5.01 nM | Active | 1.1 | CNC(=O)[C@@H](NC(=O)c1cc(NC(=O)c2cc(C)c3ccccc3n2)cc(B(O)O)c1)C1CCCCC1 |
| 200 nM | 2.6 | 501 nM |  | 3.8 | CCNC(=O)N1CCCCC(NC(=O)c2cc(NC(=O)c3cc(C)cc(C)c3OC)cc(B(O)O)c2)C1 (stereo not given) |
